# XiGFP reactiv = activators of X-chromosome reactivation in mouse fibroblasts; activation, % at 7.58 µM; XiGFP mouse fibroblasts, % GFP-positive cells imaging, 3 d; cells co-treated with 5-aza-dC sensitizer; scaled so ellipticine positive control = 100%; 360,000 compounds, 0.055% hits;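 active means mean normalized replicate activation at least 10% and every replicate at or above 10%; inconclusive means only one of the two criteria met; inactive means mean below 10% and not all replicates reach 10%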;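 further: 0% = median of on-plate neutral control wells and 100% = ellipticine 6 µM median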
#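 System: 68-5-11 XiGFP fibroblast line | Buffer or medium: DMEM containing 5-aza-dC | Compound: Single point | Times: Compounds 3 days, fix/stain 15 min at room temperature | Benchmarks: Positive control ellipticine, 6 µM final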
# CFTR F508del cor = CFTR F508del correction in bronchial cells | 350,000 compounds, 0.36% hits | AID 720511 | CFBE cells, YFP halide quenching; stimulated with forskolin plus potentiator P3; % fluorescence drop versus neutral controls | activity (quench increase), % at 7.58 µM;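 active means mean added fluorescence quench of at least 8% versus neutral control, with both replicates also reaching 8%; inconclusive means only one of the mean or replicate conditions met; inactive means mean below 8% and not both replicates reaching 8%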;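 further: cells transiently co-express mutant CFTR-F508del with the halide-sensitive YFP; corrector assay measuring rescue of mutant channel to the surface after 24 h compound exposure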
# DENV2 CPE = DENV2-induced cell death inhibition | DENV2-infected cells, cytopathic effect rescue, plate reader | CPE inhibition, % at 9.99 µM | 350,000 compounds, 1.7% hits; in the data active means CPE inhibition above about 20%, passing the limit was not always enough; inconclusive means no clear call, values can overlap the other calls; tested in BHK-21 cells;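 further: 0% = median of neutral control wells and 100% = median of positive control wells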
# FN deposition inh = fibronectin deposition inhibition; AH1F fibroblasts, Alexa488-fibronectin deposition fluorescence, overnight; inhibition, % at 12.6 µM; 350,000 compounds, 0.086% hits;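 active means mean inhibition across replicates of 30% or more, regardless of how many single replicates reach that level; inconclusive means mean under 30% yet at least half of replicates reach 30%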;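 further: positive control wells lacked labelled fibronectin entirely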
#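 Material – AH1F fibroblast monolayer, labelled fibronectin deposition · Reagent – labelled fibronectin 24 nM · Timing – 1 h adhesion, overnight exposure · Measured by – fluorescence at 485 nm excitation, 525 nm emission · Read-out – inhibition of fibronectin deposition signal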
# Cneo AK release = causes C. neoformans cell lysis; AID 651654; adenylate kinase release luminescence, 4 h; normalised: neutral wells 0, clomiphene wells 100; lysis activity, % at 15 µM; 360,000 compounds, 0.2% hits;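 active means mean lysis activity across replicates of at least 80%, whatever share of replicates individually reach that level; inactive means mean lysis activity below 80%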
#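 Test system: log-phase Cryptococcus neoformans yeast cells. Input: 5 × 10^6 yeast cells/mL. Medium: fresh YPD growth medium. Doses: single dose. Incubation: static 4 h at 37 °C with compound, 1 h detection. Measured by: luminescent adenylate kinase detection reagent. Read-out: signal increase indicating cell lysis. Benchmarks: Clomiphene.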
# PGC1a acetyl inh = PGC1a acetylation modulation, inhibitor mode | 350,000 compounds, 0.17% hits | U2OS PGC1a acetylation, AlphaScreen anti-acetyl-lysine; with virally co-expressed GCN5 acetyltransferase | inhibition, % at 15.6 µM | AID 651687;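 active means every replicate shows inhibition of at least 40%; inconclusive means mean inhibition at least 40% but some replicate below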;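 further: 0% = neutral control wells and 100% = positive control wells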
# * hit, by the source's call; u = inconclusive; x = not tested or not shown; ! = not active in a repeat. In the library only some 1.9% were active in any assay of this set; here they are far more common.
SMILES,XiGFP reactiv,CFTR F508del cor,DENV2 CPE,FN deposition inh,Cneo AK release,PGC1a acetyl inh
CN(C)CC(=O)Nc1ccc2c(c1)[C@H]1C[C@@H](CC(=O)NCc3ccc4c(c3)OCO4)O[C@H](CO)[C@H]1O2,0.3,-4.9,x,-1.8,x,2.0
CC(=O)NC[C@H]1[C@@H](c2ccc(-c3ccccc3)cc2)[C@@H](CO)N1C(=O)C1CCC1,0.0,0.8,31.4*,x,-3.5,10.4
O=C(O)c1ccccc1C(=O)OC1CCCC2CCCC21 (stereo not drawn),0.2,-1.3,0.0,-6.4,x,x
Cc1ccc(S(=O)(=O)N(C)C[C@@H]2Oc3c(NS(=O)(=O)c4cn(C)cn4)cccc3C(=O)N([C@H](C)CO)C[C@H]2C)cc1,0.2,-1.7,x,x,x,10.1
Nc1sc(-c2ccccc2)cc1-c1n[nH]c(=S)n1C1CCCCC1,0.3,13.0*,-8.5,7.4,18.2,3.5
Cc1ccc(-c2nnc(-n3nc(C)cc3C)c3ccccc23)cc1,0.0,x,x,13.0,x,x
COc1ccc(C[C@H]2CCc3cnnn3COCCNC2=O)cc1,0.7,x,x,-9.4,x,x
COc1ccc2c3c([nH]c2c1)[C@@H](CO)N(C(=O)Nc1ccc(F)cc1)CC31CCN(CC2CC2)CC1,0.1,-0.1,55.8*,x,x,x
O=C(NCC[C@@H]1CC[C@H](NC(=O)C2CCOCC2)[C@@H](CO)O1)c1ccc(F)cc1,-0.2,-2.7,-2.6,4.2,-3.4,-1.6
CC(C)C(=O)Nc1ccc2c(c1)C(=O)N(C)[C@H]1CC[C@H](CC(=O)Nc3ccccc3F)O[C@@H]1CO2,-0.1,-2.5,77.9*,-5.4,2.1,-0.3
COc1ccc(NC(=O)N2[C@@H]3CNC[C@H]2C3c2ccc(-c3ccccc3)cc2)cc1 (stereo partly drawn),0.1,-4.2,u,4.5,x,10.0
CNC[C@H]1Oc2ccc(NS(=O)(=O)c3ccc(Cl)cc3)cc2C(=O)N([C@@H](C)CO)C[C@@H]1C,-1.1,2.2,-0.8,x,x,2.2
O=C(C[C@@H]1CC[C@H](NC(=O)Cc2cccnc2)[C@@H](CO)O1)Nc1ccccc1,0.5,-1.3,44.3*,x,x,-2.0
CCC1(c2ccccc2)NC(=O)N(CC(=O)Nc2ccccc2C(=O)N2CCCCC2)C1=O (stereo not drawn),-0.1,1.2,34.8*,4.3,1.1,x
NC(=O)CC(NC(=O)c1ccccc1)c1ccc(NCCc2cccc(F)c2)c([N+](=O)[O-])c1 (stereo not drawn),-0.3,2.2,39.1*,-12.3,4.4,x
O=C(CN1CCOCC1)N[C@@H]1CC[C@@H](CCNC(=O)C2CCC2)O[C@@H]1CO,1.7,1.8,-3.3,-8.0,97.5*,25.1
C[C@@H]1CN([C@H](C)CO)C(=O)c2cccc(NS(=O)(=O)c3cn(C)cn3)c2O[C@@H]1CN(C)C(=O)Nc1ccc(F)cc1,0.0,-3.2,-8.8,-12.0,-65.4,-3.1
CC(C)NC(=O)N(C)C[C@@H]1Oc2ncc(C#Cc3ccc(F)cc3)cc2C(=O)N([C@@H](C)CO)C[C@H]1C,-0.6,-1.4,24.9*,3.7,1.1,0.3
COc1ccc(NC(=O)CCc2ccccc2)cc1S(=O)(=O)N1CCOCC1,0.1,0.3,-1.5,7.1,-2.6,-2.3
C[C@@H]1CN([C@@H](C)CO)C(=O)c2cc(C#CC(C)(C)O)cnc2O[C@@H]1CN(C)Cc1cncnc1,-0.7,1.8,22.7*,-7.4,4.4,10.9
C[C@H]1CN([C@@H](C)CO)S(=O)(=O)c2ccc(C#Cc3ccc(F)cc3)cc2O[C@@H]1CN(C)C(=O)NC1CCCCC1,0.0,6.8,4.6,-3.7,-5.2,11.0
Cc1noc(C)c1NC(=O)Nc1ccc2c(c1)C(=O)N([C@H](C)CO)C[C@H](C)[C@H](CN(C)C(=O)Nc1ccccc1)OCCCC[C@H](C)O2,0.2,-3.4,68.4*,3.3,-2.7,-10.3
COc1cccc(CN2[C@@H](CO)[C@@H](c3ccccc3)C23CN(C(=O)C2CCOCC2)C3)c1,0.1,1.7,-2.2,x,x,-6.5
C[C@@H]1CN([C@@H](C)CO)C(=O)Cc2cc(NC(=O)CCCN(C)C)ccc2O[C@H]1CN(C)CC1CCCCC1,0.0,0.7,6.4,x,-4.3,0.9
CCC(=O)Nc1ccc2c(c1)C(=O)N(C)[C@@H]1CC[C@@H](CC(=O)N[C@H](C)c3ccccc3)O[C@H]1CO2,0.3,-3.2,9.8,-25.4,10.7,-3.2
SMILES,XiGFP reactiv,CFTR F508del cor,DENV2 CPE,FN deposition inh,Cneo AK release,PGC1a acetyl inh
COc1ccc(CN(C)C[C@H]2OCCCC[C@@H](C)Oc3ccc(NS(=O)(=O)c4ccccc4)cc3C(=O)N([C@@H](C)CO)C[C@H]2C)cc1,0.0,0.2,33.8*,-18.4,0.5,-0.6
Cc1nc(N(C)C)c2sc(=S)n(-c3ccccc3)c2n1,0.2,4.0,x,-1.7,-0.6,0.8
C[C@H]1CN([C@@H](C)CO)C(=O)c2cccc(NS(=O)(=O)c3ccc(F)cc3)c2O[C@H]1CN(C)Cc1ccc(C(=O)Nc2ccccc2N)cc1,0.5,-0.1,22.0*,x,x,-6.8
N#Cc1nccnc1S(=O)(=O)c1cccs1,1.0,-7.5,9.8,40.0*,x,x
Cc1cc(C)c(NC(=O)Nc2ccc3c(c2)OCO3)c(C)c1,0.0,1.1,1.6,x,-5.9,7.7
O=C(c1ccccc1)N1CC2(C1)[C@H](c1ccccc1)[C@@H](CO)N2Cc1ccccn1,0.1,1.8,11.0,-4.4,x,10.8
Cc1ccc(S(=O)(=O)N(C)C[C@@H]2Oc3ccc(NS(=O)(=O)c4ccc(Cl)cc4)cc3CC(=O)N([C@@H](C)CO)C[C@@H]2C)cc1,-1.0,-0.4,u,x,100.0*,-10.5
COc1ccccc1-c1ccc2c(c1)O[C@@H](CN(C)C(=O)c1ccncc1)[C@H](C)CN([C@@H](C)CO)S2(=O)=O,0.1,-0.9,u,x,-0.9,-3.7
COCC#Cc1cnc2c(c1)C(=O)N([C@@H](C)CO)C[C@H](C)[C@H](CN(C)C(=O)Nc1ccc(OC)cc1)O2,-0.7,1.9,-16.9,x,109.0*,2.5
CO[C@H]1/C=C/O[C@@]2(C)Oc3c(C)c(O)c4c(O)c(c5c(c4c3C2=O)NC2(CCN(CC(C)C)CC2)N=5)=NC(=O)/C(C)=C\C=C\[C@H](C)[C@H](O)[C@@H](C)[C@@H](O)[C@@H](C)[C@H](OC(C)=O)[C@@H]1C,x,0.5,109.7*,x,2.4,-5.0
CO[C@@H]1CN(C)C(=O)c2ccc(NS(=O)(=O)c3ccc(Oc4ccccc4)cc3)cc2OC[C@H](C)NC[C@H]1C,0.6,-0.7,-5.3,-3.5,98.9*,-12.1
O=C(NCCc1c[nH]c2ccccc12)/C(=C\c1cccnc1)NC(=O)c1ccco1,0.5,x,2.4,-4.3,x,x
CCn1c(C)cc(C(=O)COC(=O)CNC(=O)c2ccco2)c1C,0.3,-1.2,60.6*,4.0,-0.7,2.6

# High-throughput results deposited in PubChem by Broad Institute.
